Laboratory results as given in ChEMBL document CHEMBL4229550, “An antimycobacterial pleuromutilin analogue effective against dormant bacilli” (Bioorg Med Chem, 2018).
Values after ≈ are worked out from the molar mass of the structure shown. Active and inactive are the calls of the source. The rule behind the calls is not given here.

Tests used:
Staphylococcus aureus [1] = assay: Antibacterial activity against Staphylococcus aureus BAA 44 incubated for 24 hrs under aerobic condition by MABA; format: functional; details: BAA 44, 24 h, read-out: MIC100
In short: (§1)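 Mid-log cultures at OD 0.5 were exposed to serial dilutions under aerobic conditions at 37 °C for 24 h. Resazurin was then added from a 0.08% stock for 1 h. MIC100 was the lowest concentration where the dye stayed blue (pink means growth). Absorbance was also read at 570 and 600 nm.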

Streptococcus salivarius [2] = assay: Antibacterial activity against Streptococcus salivarius […] incubated for 24 hrs under aerobic condition by MABA; format: functional; details: read-out: MIC100
In short: (§2)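 Resazurin was then added from a 0.08% stock for 1 h. MIC100 was the lowest concentration where the dye stayed blue (pink means growth). Absorbance was also read at 570 and 600 nm.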

Bacillus subtilis [3] = assay: Bactericidal activity against Bacillus subtilis ATCC 6051 incubated for 24 hrs under aerobic condition by MABA; format: functional; details: ATCC 6051, 24 h
[4] = system: Mycolicibacterium smegmatis; assay: Antibacterial activity against Mycobacterium smegmatis ATCC 607 incubated for 48 hrs under aerobic condition by MABA; format: functional; details: ATCC 607, 48 h, read-out: MIC100
In short: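 Mid-log culture at OD 0.5 was incubated with serial dilutions aerobically at 37 °C for 48 h. Resazurin was then added from a 0.08% stock for 1 h. MIC100 was the lowest concentration that stayed blue; absorbance was also read at 570/600 nm.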

Staphylococcus aureus [5] = assay: Bactericidal activity against Staphylococcus aureus BAA 1683 incubated for 24 hrs under aerobic condition by MABA; format: functional; details: BAA 1683, 24 h
Acinetobacter baumannii [6] = assay: Antibacterial activity against Acinetobacter baumannii ATCC 19606 incubated for 24 hrs under aerobic condition by MABA; format: functional; details: ATCC 19606 = CIP 70.34 = JCM 6841, 24 h, read-out: MIC100; in short: as §1
Enterococcus faecalis [7] = assay: Bactericidal activity against Enterococcus faecalis ATCC 349 incubated for 24 hrs under aerobic condition by MABA; format: functional; details: ATCC 349, 24 h
Staphylococcus aureus [8] = assay: Bactericidal activity against Staphylococcus aureus BAA 44 incubated for 24 hrs under aerobic condition by MABA; format: functional; details: BAA 44, 24 h
Bacillus subtilis [9] = assay: Antibacterial activity against Bacillus subtilis ATCC 6051 incubated for 24 hrs under aerobic condition by MABA; format: functional; details: ATCC 6051, 24 h, read-out: MIC100; in short: as §1
Streptococcus salivarius [10] = assay: Bactericidal activity against Streptococcus salivarius ATCC 6301 incubated for 24 hrs under aerobic condition by MABA; format: functional; details: ATCC 6301, 24 h
Klebsiella pneumoniae [11] = assay: Bactericidal activity against Klebsiella pneumoniae ATCC 12019 incubated for 24 hrs under aerobic condition by MABA; format: functional; details: ATCC 12019, 24 h
Acinetobacter baumannii [12] = assay: Bactericidal activity against Acinetobacter baumannii ATCC 19606 incubated for 24 hrs under aerobic condition by MABA; format: functional; details: ATCC 19606 = CIP 70.34 = JCM 6841, 24 h
[13] = Selectivity index, ratio of IC50 for African green monkey Vero cells to MIC100 for replicating Mycobacterium tuberculosis H37Rv by MABA; format: toxicity; details: read-out: Selectivity Index
In short: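 Vero cells are cultured in EMEM with 10% FBS and exposed for 72 h to 0.78–200 µg/mL. Medium is switched to phenol-red-free EMEM, MTT is added, and formazan is read at 570 nm to give IC50. The selectivity index is Vero IC50 divided by the MABA MIC.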

Enterococcus faecalis [14] = assay: Antibacterial activity against Enterococcus faecalis ATCC 349 incubated for 24 hrs under aerobic condition by MABA; format: functional; details: ATCC 349, 24 h, read-out: MIC100; in short: as §1
Clostridioides difficile = assay: Bactericidal activity against Clostridium difficile ATCC 700057 incubated for 24 hrs […] by MABA; format: functional; details: ATCC 700057, 24 h
[15] = system: Mycolicibacterium smegmatis; assay: Bactericidal activity against Mycobacterium smegmatis ATCC 607 incubated for 48 hrs under aerobic condition by MABA; format: functional; details: ATCC 607, 48 h
Streptococcus pneumoniae [16] = assay: Antibacterial activity against Streptococcus pneumoniae ATCC 6301 incubated for 24 hrs under aerobic condition by MABA; format: functional; details: ATCC 6301, 24 h, read-out: MIC100; in short: as §1
Enterococcus faecalis [17] = assay: Antibacterial activity against Enterococcus faecalis ATCC 19433 incubated for 24 hrs under aerobic condition by MABA; format: functional; details: ATCC 19433, 24 h, read-out: MIC100; in short: as §1
Staphylococcus aureus [18] = assay: Antibacterial activity against Staphylococcus aureus BAA 2094 incubated for 24 hrs under aerobic condition by MABA; format: functional; details: BAA 2094, 24 h, read-out: MIC100; in short: as §2
[19] = system: Mycobacterium tuberculosis; assay: Antibacterial activity against replicating Mycobacterium tuberculosis H37Rv incubated for 15 days under aerobic condition by MABA; format: functional; details: 360 h, read-out: MIC100
In short: (§3)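 Mtb H37Rv grown in 7H9/OADC at 37 °C with shaking to OD600 0.5. The 0.5-OD culture is exposed aerobically to serial dilutions for 15 days at 37 °C. Resazurin (0.02% stock) is then added for 4 h at 37 °C with shaking.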

Enterococcus faecalis [20] = assay: Bactericidal activity against Enterococcus faecalis ATCC 19433 incubated for 24 hrs under aerobic condition by MABA; format: functional; details: ATCC 19433, 24 h
[21] = system: Mycolicibacterium smegmatis; assay: Antibacterial activity against Mycobacterium smegmatis; format: functional
[22] = system: Mycobacterium tuberculosis; assay: Bactericidal activity against replicating Mycobacterium tuberculosis H37Rv incubated for 15 days under aerobic condition by MABA; format: functional; details: 360 h; in short: as §3
Klebsiella pneumoniae [23] = assay: Antibacterial activity against Klebsiella pneumoniae ATCC 12019 incubated for 24 hrs under aerobic condition by MABA; format: functional; details: ATCC 12019, 24 h, read-out: MIC100; in short: as §1
Escherichia coli [24] = assay: Inhibition of protein translation/transcription in Escherichia coli S30 cell extract at 0.1 ug/ml using circular DNA with pBESTluc after 60 mins by luciferase reporter gene assay; format: functional
In short: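 Coupled transcription/translation used E. coli S30 extract, amino acid mix and premix, with the pBESTluc template carrying firefly luciferase under the tac promoter. Compounds were added in DMSO and reactions were started with DNA. Incubation was 60 min at 37 °C, stopped on ice, and luciferase was read after adding assay substrate.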

Staphylococcus aureus [25] = assay: Bactericidal activity against Staphylococcus aureus ATCC 25923 incubated for 24 hrs under aerobic condition by MABA; format: functional; details: ATCC 25923, 24 h
Escherichia coli [26] = assay: Bactericidal activity against Escherichia coli ATCC 10798 incubated for 24 hrs under aerobic condition by MABA; format: functional; details: ATCC 10798, 24 h
Staphylococcus aureus [27] = assay: Antibacterial activity against Staphylococcus aureus ATCC 25923 incubated for 24 hrs under aerobic condition by MABA; format: functional; details: ATCC 25923, 24 h, read-out: MIC100; in short: as §1
Staphylococcus aureus [28] = assay: Bactericidal activity against Staphylococcus aureus incubated for 24 hrs under aerobic condition by MABA; format: functional
Streptococcus pneumoniae [29] = assay: Bactericidal activity against Streptococcus pneumoniae ATCC 6301 incubated for 24 hrs under aerobic condition by MABA; format: functional; details: ATCC 6301, 24 h
Staphylococcus aureus [30] = assay: Antibacterial activity against Staphylococcus aureus BAA 1683 incubated for 24 hrs under aerobic condition by MABA; format: functional; details: BAA 1683, 24 h, read-out: MIC100; in short: as §1
[31] = Half life in Sprague-Dawley rat liver microsomes at 500 ng/ml preincubated for 5 mins followed by NADPH addition by C-MS/MS analysis; format: ADME, microsome
Staphylococcus aureus [32] = assay: Antibacterial activity against Staphylococcus aureus incubated for 24 hrs under aerobic condition by MABA; format: functional; details: read-out: MIC100; in short: as §2
Escherichia coli [33] = assay: Antibacterial activity against Escherichia coli ATCC 10798 incubated for 24 hrs under aerobic condition by MABA; format: functional; details: ATCC 10798, 24 h, read-out: MIC100; in short: as §1
Staphylococcus aureus [34] = assay: Bactericidal activity against Staphylococcus aureus BAA 2094 incubated for 24 hrs under aerobic condition by MABA; format: functional; details: BAA 2094, 24 h

**Q.** For `C=C[C@]1(C)C[C@@H](OC(=O)CSC(C)(C)CNC(=O)[C@H](N)C(C)C)[C@]2(C)[C@H](C)CC[C@]3(CCC(=O)[C@H]32)[C@@H](C)[C@@H]1O` [VALNEMULIN], which MIC (Staphylococcus aureus [1]) is on record?
**A.** > 25 µg/mL

**Q.** And the MIC (Streptococcus salivarius [2])?
**A.** 0.4 µg/mL (≈ 0.708 µM)

**Q.** And the MBC (Bacillus subtilis [3])?
**A.** 25 µg/mL (≈ 44.3 µM)

**Q.** And the MIC [4]?
**A.** 12.5 µg/mL (≈ 22.1 µM)

**Q.** What about the MBC (Staphylococcus aureus [5]) of the same molecule?
**A.** > 25 µg/mL

**Q.** What about the MIC (Acinetobacter baumannii [6]) of the same molecule?
**A.** 4.69 µg/mL (≈ 8.3 µM)

**Q.** What about the MBC (Enterococcus faecalis [7]) of the same molecule?
**A.** > 25 µg/mL

**Q.** What about the MBC (Staphylococcus aureus [8]) of the same molecule?
**A.** > 25 µg/mL

**Q.** What about the MIC (Bacillus subtilis [9]) of the same molecule?
**A.** 12.5 µg/mL (≈ 22.1 µM)

**Q.** What about the MBC (Streptococcus salivarius [10]) of the same molecule?
**A.** > 25 µg/mL

**Q.** What about the MBC (Klebsiella pneumoniae [11]) of the same molecule?
**A.** 25 µg/mL (≈ 44.3 µM)

**Q.** What about the MBC (Acinetobacter baumannii [12]) of the same molecule?
**A.** 6.25 µg/mL (≈ 11.1 µM)

**Q.** What about the selectivity ratio [13] of the same molecule?
**A.** 4.79

**Q.** What about the MIC (Enterococcus faecalis [14]) of the same molecule?
**A.** > 25 µg/mL

**Q.** And the MBC (Clostridioides difficile)?
**A.** 1.56 µg/mL (≈ 2.76 µM)

**Q.** And the MBC [15]?
**A.** 25 µg/mL (≈ 44.3 µM)

**Q.** What about the MIC (Streptococcus pneumoniae [16]) of the same molecule?
**A.** 12.5 µg/mL (≈ 22.1 µM)

**Q.** What about the MIC (Enterococcus faecalis [17]) of the same molecule?
**A.** 6.25 µg/mL (≈ 11.1 µM)

**Q.** And the MIC (Staphylococcus aureus [18])?
**A.** > 25 µg/mL

**Q.** And the MIC [19]?
**A.** 3.13 µg/mL (≈ 5.54 µM)

**Q.** And the MBC (Enterococcus faecalis [20])?
**A.** 12.5 µg/mL (≈ 22.1 µM)

**Q.** What about the MIC [21] of the same molecule?
**A.** 8 to 16 µg/mL (≈ 14.2 to 28.3 µM)

**Q.** And the MBC [22]?
**A.** 6.25 µg/mL (≈ 11.1 µM)

**Q.** What about the MIC (Klebsiella pneumoniae [23]) of the same molecule?
**A.** 12.5 µg/mL (≈ 22.1 µM)

**Q.** And the inhibition (Escherichia coli [24])?
**A.** Active

**Q.** What about the MBC (Staphylococcus aureus [25]) of the same molecule?
**A.** > 25 µg/mL

**Q.** What about the MBC (Escherichia coli [26]) of the same molecule?
**A.** > 25 µg/mL

**Q.** And the MIC (Staphylococcus aureus [27])?
**A.** > 25 µg/mL

**Q.** And the MBC (Staphylococcus aureus [28])?
**A.** 0.8 µg/mL (≈ 1.42 µM)

**Q.** And the MBC (Streptococcus pneumoniae [29])?
**A.** > 25 µg/mL

**Q.** And the MIC (Staphylococcus aureus [30])?
**A.** > 25 µg/mL

**Q.** What about the t1/2 [31] of the same molecule?
**A.** 10 min

**Q.** And the MIC (Staphylococcus aureus [32])?
**A.** 0.4 µg/mL (≈ 0.708 µM)

**Q.** What about the MIC (Escherichia coli [33]) of the same molecule?
**A.** 12.5 µg/mL (≈ 22.1 µM)

**Q.** What about the MBC (Staphylococcus aureus [34]) of the same molecule?
**A.** > 25 µg/mL
